From ChEMBL document CHEMBL2407075, “Sulphonamido-quinoxalines: search for anticancer agent” (Eur J Med Chem, 2013)

Assays:
COLO 205 = assay: Growth inhibition of human COLO205 cells at 10 uM after 48 hrs by sulforhodamine B assay; assay type: functional; settings: COLO 205, 48 h, read-out: GI
How it was run: (§1)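 Single-dose NCI-60 prescreen at 10 µM for 48 h at 37 °C and 5% CO2, using cells grown in RPMI 1640 with 5% FBS and 2 mM glutamine. Protein was measured by SRB after TCA fixation: 10% final for adherent lines, 16% for suspension lines. Absorbance was read at 515 nm. Percent growth inhibition was obtained by subtracting percent growth from 100.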

SNB-75 = assay: Growth inhibition of human SNB75 cells at 10 uM after 48 hrs by sulforhodamine B assay; assay type: functional; settings: SNB-75, 48 h, read-out: GI
How it was run: (§2)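 Single-dose screen at 10 µM across the NCI 60 panel. Cells in RPMI 1640 with 5% FBS and 2 mM L-glutamine, plated at 5000–40,000/well and preincubated 24 h at 37 °C, 5% CO2. Drug in DMSO, 48 h exposure. Fixed with TCA, stained with SRB, A515 read. Percent growth is taken relative to untreated control, and inhibition is 100 minus growth.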

SW-620 = assay: Growth inhibition of human SW620 cells at 10 uM after 48 hrs by sulforhodamine B assay; assay type: functional; settings: SW-620, 48 h, read-out: GI; how it was run: as §2
OVCAR-8 = assay: Growth inhibition of human OVCAR8 cells at 10 uM after 48 hrs by sulforhodamine B assay; assay type: functional; settings: OVCAR-8, 48 h, read-out: GI; how it was run: as §2
UACC-62 = assay: Growth inhibition of human UACC62 cells at 10 uM after 48 hrs by sulforhodamine B assay; assay type: functional; settings: UACC-62, 48 h, read-out: GI; how it was run: as §2
MCF7 = assay: Growth inhibition of human MCF7 cells at 10 uM after 48 hrs by sulforhodamine B assay; assay type: functional; settings: MCF7, 48 h, read-out: GI; how it was run: as §2
SK-MEL-28 = assay: Growth inhibition of human SK-MEL-28 cells at 10 uM after 48 hrs by sulforhodamine B assay; assay type: functional; settings: SK-MEL-28, 48 h, read-out: GI; how it was run: as §2
SK-MEL-5 = assay: Growth inhibition of human SK-MEL-5 cells at 10 uM after 48 hrs by sulforhodamine B assay; assay type: functional; settings: SK-MEL-5, 48 h, read-out: GI; how it was run: as §2
SF-539 = assay: Growth inhibition of human SF539 cells at 10 uM after 48 hrs by sulforhodamine B assay; assay type: functional; settings: SF-539, 48 h, read-out: GI; how it was run: as §2
HT-29 = assay: Growth inhibition of human HT-29 cells at 10 uM after 48 hrs by sulforhodamine B assay; assay type: functional; settings: HT-29, 48 h, read-out: GI
How it was run: (§3)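 NCI-60 one-dose primary screen at a single 10 µM concentration. Cells in RPMI 1640 with 5% FBS, preincubated 24 h at 37 °C, 5% CO2. Drug exposure 48 h, then TCA fixation, SRB staining and absorbance at 515 nm. Percent growth calculated against time-zero and untreated control wells, then converted to percent growth inhibition.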

MDA-MB-468 = assay: Growth inhibition of human MDA-MB-468 cells at 10 uM after 48 hrs by sulforhodamine B assay; assay type: functional; settings: MDA-MB-468, 48 h, read-out: GI; how it was run: as §2
OVCAR-4 = assay: Growth inhibition of human OVCAR4 cells at 10 uM after 48 hrs by sulforhodamine B assay; assay type: functional; settings: OVCAR-4, 48 h, read-out: GI; how it was run: as §2
OVCAR-3 = assay: Growth inhibition of human OVCAR3 cells at 10 uM after 48 hrs by sulforhodamine B assay; assay type: functional; settings: OVCAR-3, 48 h, read-out: GI; how it was run: as §2
HCT-116 = assay: Growth inhibition of human HCT116 cells at 10 uM after 48 hrs by sulforhodamine B assay; assay type: functional; settings: HCT-116, 48 h, read-out: GI; how it was run: as §3
[1] = Growth inhibition of human HCC2998 cells at 10 uM after 48 hrs by sulforhodamine B assay; assay type: functional; settings: HCC 2998, 48 h, read-out: GI; how it was run: as §3
[2] = Growth inhibition of human NCI-ADR-RES cells at 10 uM after 48 hrs by sulforhodamine B assay; assay type: functional; settings: read-out: GI; how it was run: as §2
A549 = assay: Growth inhibition of human A549/ATCC cells at 10 uM after 48 hrs by sulforhodamine B assay; assay type: functional; settings: A549, 48 h, read-out: GI; how it was run: as §1
K562 = assay: Growth inhibition of human K562 cells at 10 uM after 48 hrs by sulforhodamine B assay; assay type: functional; settings: K562, 48 h, read-out: GI; how it was run: as §2
BT-549 = assay: Growth inhibition of human BT549 cells at 10 uM after 48 hrs by sulforhodamine B assay; assay type: functional; settings: BT-549, 48 h, read-out: GI; how it was run: as §1
HCT-15 = assay: Growth inhibition of human HCT15 cells at 10 uM after 48 hrs by sulforhodamine B assay; assay type: functional; settings: HCT-15, 48 h, read-out: GI; how it was run: as §3
Malme-3M = assay: Growth inhibition of human MALME-3M cells at 10 uM after 48 hrs by sulforhodamine B assay; assay type: functional; settings: read-out: GI; how it was run: as §2
NCI-H226 = assay: Growth inhibition of human NCI-H226 cells at 10 uM after 48 hrs by sulforhodamine B assay; assay type: functional; settings: NCI-H226, 48 h, read-out: GI; how it was run: as §2
NCI-H522 = assay: Growth inhibition of human NCI-H522 cells at 10 uM after 48 hrs by sulforhodamine B assay; assay type: functional; settings: NCI-H522, 48 h, read-out: GI; how it was run: as §2
[3] = Oral bioavailability in human; assay type: ADME, organism-based; settings: in silico prediction
RPMI-8226 = assay: Growth inhibition of human RPMI8226 cells at 10 uM after 48 hrs by sulforhodamine B assay; assay type: functional; settings: RPMI-8226, 48 h, read-out: GI; how it was run: as §2
A498 = assay: Growth inhibition of human A498 cells at 10 uM after 48 hrs by sulforhodamine B assay; assay type: functional; settings: A498, 48 h, read-out: GI; how it was run: as §1
UACC-257 = assay: Growth inhibition of human UACC257 cells at 10 uM after 48 hrs by sulforhodamine B assay; assay type: functional; settings: UACC-257, 48 h, read-out: GI; how it was run: as §2
SK-MEL-2 = assay: Growth inhibition of human SK-MEL-2 cells at 10 uM after 48 hrs by sulforhodamine B assay; assay type: functional; settings: SK-MEL-2, 48 h, read-out: GI; how it was run: as §2
[4] = Growth inhibition of human Hs 578T cells at 10 uM after 48 hrs by sulforhodamine B assay; assay type: functional; settings: read-out: GI; how it was run: as §3
UO-31 = assay: Growth inhibition of human UO31 cells at 10 uM after 48 hrs by sulforhodamine B assay; assay type: functional; settings: UO-31, 48 h, read-out: GI; how it was run: as §2
SF-268 = assay: Growth inhibition of human SF268 cells at 10 uM after 48 hrs by sulforhodamine B assay; assay type: functional; settings: SF-268, 48 h, read-out: GI; how it was run: as §2
ACHN = assay: Growth inhibition of human ACHN cells at 10 uM after 48 hrs by sulforhodamine B assay; assay type: functional; settings: read-out: GI; how it was run: as §1
U-251 = assay: Growth inhibition of human U251 cells at 10 uM after 48 hrs by sulforhodamine B assay; assay type: functional; settings: U-251, 48 h, read-out: GI; how it was run: as §2
NCI-H23 = assay: Growth inhibition of human NCI-H23 cells at 10 uM after 48 hrs by sulforhodamine B assay; assay type: functional; settings: NCI-H23, 48 h, read-out: GI; how it was run: as §2

SMILES	inhibition of growth at 10 µM (COLO 205)	inhibition of growth at 10 µM (SNB-75)	inhibition of growth at 10 µM (SW-620)	inhibition of growth at 10 µM (OVCAR-8)	inhibition of growth at 10 µM (UACC-62)	inhibition of growth at 10 µM (MCF7)	inhibition of growth at 10 µM (SK-MEL-28)	inhibition of growth at 10 µM (SK-MEL-5)	inhibition of growth at 10 µM (SF-539)	inhibition of growth at 10 µM (HT-29)	inhibition of growth at 10 µM (MDA-MB-468)	inhibition of growth at 10 µM (OVCAR-4)	inhibition of growth at 10 µM (OVCAR-3)	inhibition of growth at 10 µM (HCT-116)	inhibition of growth at 10 µM [1]	inhibition of growth at 10 µM [2]	inhibition of growth at 10 µM (A549)	inhibition of growth at 10 µM (K562)	inhibition of growth at 10 µM (BT-549)	inhibition of growth at 10 µM (HCT-15)	also measured
O=S(=O)(Nc1ccccn1)c1ccc2nc(-c3ccccc3)c(-c3ccccc3)nc2c1	54.2%	61.8%	47.9%	52.8%	41.1%	65.9%	30.3%	-6.25%	61.9%	81.7%	-4.67%	40.1%	48.9%	72.1%	60.6%	73.2%	54.7%	64.4%	80.2%	62.4%	inhibition of growth at 10 µM (Malme-3M): 32.9%; inhibition of growth at 10 µM (NCI-H226): -1.38%; inhibition of growth at 10 µM (NCI-H522): 65.6%; bioavailability [3]: 100%; inhibition of growth at 10 µM (RPMI-8226): 89.9%; inhibition of growth at 10 µM (A498): 70.2%; inhibition of growth at 10 µM (UACC-257): 42.5%; inhibition of growth at 10 µM (SK-MEL-2): 39.3%; inhibition of growth at 10 µM [4]: 76.3%; inhibition of growth at 10 µM (UO-31): 45.2%; inhibition of growth at 10 µM (SF-268): 27.6%; inhibition of growth at 10 µM (ACHN): 34.3%; inhibition of growth at 10 µM (U-251): 56.5%; inhibition of growth at 10 µM (NCI-H23): 46.5%
CC(=S)NS(=O)(=O)c1ccc2nc(-c3ccccc3)c(-c3ccccc3)nc2c1	4.64%	26.9%	3.84%	3.93%	20.7%	11.8%	1.73%	28.9%	3.29%	21.5%	23.7%	13.4%	1.94%	14.5%	6.23%	8.63%	7.74%	26.8%	2.74%	26.2%	inhibition of growth at 10 µM (Malme-3M): 2.85%; inhibition of growth at 10 µM (NCI-H226): 53.6%; inhibition of growth at 10 µM (NCI-H522): 3.73%; bioavailability [3]: 94.7%; inhibition of growth at 10 µM (RPMI-8226): 39.6%; inhibition of growth at 10 µM (A498): 22.7%; inhibition of growth at 10 µM (UACC-257): 2.23%; inhibition of growth at 10 µM (SK-MEL-2): 8.53%; inhibition of growth at 10 µM [4]: 20.8%; inhibition of growth at 10 µM (UO-31): 10.6%; inhibition of growth at 10 µM (SF-268): 1.86%; inhibition of growth at 10 µM (ACHN): 16.6%; inhibition of growth at 10 µM (U-251): 10.3%; inhibition of growth at 10 µM (NCI-H23): 11.7%
